Laboratory results reported in ChEMBL document CHEMBL1121966, “(2R*,3S*)-1-[125I]Iodo-2,3-bis(4-hydroxyphenyl)pentane ([125I]iodonorhexestrol) and (2R*,3S*)-1-[77Br]Bromo-2,3-bis(4-hydroxyphenyl)pentane ([77Br]bromonorhexestrol), two gamma-emitting estrogens that show receptor-mediated uptake by target tissues in vivo” (1982).

Key:
Assay type in all cases: functional
[1] = Spleen/blood distribution ratio was determined immature female rats at 1 hr
Outline: (§1)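 Immature (25 day) female Sprague-Dawley rats (ca. 50 g) were dosed iv (jugular or tail vein) in ethanol plus 0.9% NaCl/rat serum (1:1). Doses were 2 μCi of [125I]iodonorhexestrol (≤15 pmol/dose), or 2 μCi each of [77Br]bromonorhexestrol (≤1.25 pmol/dose) and 16α-[125I]iodoestradiol (2 pmol/dose). Rats were killed at 1, 3 or 6 h; blood and tissues were weighed and γ-counted. Thyroid weight assumed 0.005 g/100 g body weight. Mean ± SD.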

[2] = Spleen/blood distribution ratio was determined immature female rats at 3h; outline: as §1
[3] = Esophagus/blood distribution ratio was determined in immature female rats at 1 hr with unlabeled estradiol
Outline: (§2)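 Immature (25-day, ca. 50 g) Sprague-Dawley female rats received an iv injection (jugular or tail vein) of HPLC-purified tracer in ethanol plus 0.9% NaCl/rat serum 1:1. Doses were 2 μCi [125I]iodo tracer (≤15 pmol), or 2 μCi [77Br]bromo tracer (≤1.25 pmol) with 2 μCi 16α-[125I]iodoestradiol. Animals were killed at 1 h; blood and tissues were weighed and γ-counted. Blocking: coinjected unlabeled estradiol, 9 μg (iodo) or 18 μg (bromo). Mean ± SD.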

[4] = Esophagus/blood distribution ratio was determined in immature female rats at 3h
Outline: (§3)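 Dual-label study in immature 25-day female Sprague-Dawley rats (ca. 50 g). Each received 2 μCi [77Br]bromo tracer (≤1.25 pmol/dose) and 2 μCi 16α-[125I]iodoestradiol (2 pmol/dose) by tail or jugular vein, in ethanol diluted with saline/rat serum 1:1. Rats were killed at 3 or 6 h; blood and 11 tissues were weighed and counted. Five rats per time point; mean ± SD.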

[5] = Esophagus/blood distribution ratio was determined in immature female rats at 6 hr; outline: as §3
[6] = Muscle/blood distribution ratio was determined immature female rats at 1 hr with unlabeled estradiol; outline: as §2
[7] = Muscle/blood distribution ratio was determined in immature female rats at 1 hr; outline: as §2
[8] = Muscle/blood distribution ratio was determined in immature female rats at 3h; outline: as §3
[9] = Thyroid/blood distribution ratio was determined in immature female rats at 3h; outline: as §1
[10] = Thyroid/blood distribution ratio was determined in immature female rats at 6 hr; outline: as §1
[11] = Kidney/blood distribution ratio was determined in immature female rats at 6 hr; outline: as §3
[12] = Liver/blood distribution ratio was determined in immature female rats at 1 hr; outline: as §2
[13] = Liver/blood distribution ratio was determined in immature female rats at 1 hr with unlabeled estradiol; outline: as §2
[14] = Liver/blood distribution ratio was determined in immature female rats at 3h; outline: as §3
[15] = Liver/blood distribution ratio was determined in immature female rats at 6 hr; outline: as §3
[16] = Lung/blood distribution ratio was determined in immature female rats at 1 hr; outline: as §2
[17] = Lung/blood distribution ratio was determined in immature female rats at 3h; outline: as §3
[18] = Lung/blood distribution ratio was determined in immature female rats at 6 hr; outline: as §3
[19] = Spleen/blood distribution ratio was determined immature female rats at 6 hr; outline: as §1
[20] = Spleen/blood distribution ratio was determined in immature female rats at 1 hr with unlabeled estradiol
[21] = Kidney/blood distribution ratio was determined in immature female rats at 1 hr; outline: as §2
[22] = Kidney/blood distribution ratio was determined in immature female rats at 1 hr with unlabeled estradiol; outline: as §2
[23] = Tissue/blood distribution ratio was measured in immature female rats at 1 hr; outline: as §1
[24] = Tissue/blood distribution ratio was measured in immature female rats at 1h, unlabeled estradiol (18 microg) coinjected
Outline: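 Immature female rats given iv [77Br]bromonorhexestrol with 16α-[125I]iodoestradiol (2 μCi each) plus 18 μg unlabeled estradiol coinjected; killed at 1 h. Tissue and blood were weighed and counted, and tissue-to-blood radioactivity ratios were computed; 5 animals, mean ± SD.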

[25] = Tissue/blood distribution ratio was measured in immature female rats at 3h; outline: as §1
[26] = Tissue/blood distribution ratio was measured in immature female rats at 6 hr; outline: as §1
[27] = Thyroid/blood distribution ratio was determined in immature female rats at 1 hr; outline: as §1
[28] = Thyroid/blood distribution ratio was determined in immature female rats at 1 hr with unlabeled estradiol
Outline: (§4)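 Same iv biodistribution in immature female rats, killed at 1 h, with unlabeled estradiol coinjected to block receptor uptake: 9 μg with [125I]iodonorhexestrol (3 rats), 18 μg with the [77Br]bromonorhexestrol/16α-[125I]iodoestradiol pair (5 rats). Tissue and blood radioactivity were counted as % injected dose/g and tissue-to-blood ratio.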

[29] = Uterus/blood distribution ratio was measured in immature female rats at 1 hr; outline: as §1
[30] = Uterus/blood distribution ratio was measured in immature female rats at 3h; outline: as §1
[31] = Uterus/blood distribution ratio was measured in immature female rats at 6 hr; outline: as §1
[32] = Kidney/blood distribution ratio was determined in immature female rats at 3h; outline: as §3
[33] = Muscle/blood distribution ratio was determined in immature female rats at 6 hr; outline: as §3
[34] = Uterus/blood distribution of compound was measured in immature female rats at 1 hr with unlabeled estradiol; outline: as §4
Rattus norvegicus [35] = species on record: Rattus norvegicus; assay: Percent injected dose per gram Muscle at 1 hr; outline: as §2
Rattus norvegicus [36] = species on record: Rattus norvegicus; assay: Percent injected dose per gram Uterus at 3h; outline: as §3
Rattus norvegicus [37] = species on record: Rattus norvegicus; assay: Percent injected dose per gram kidney at 6 hr; outline: as §3
Rattus norvegicus [38] = species on record: Rattus norvegicus; assay: Percent injected dose per gram spleen at 6 hr; outline: as §1
[39] = Lung/blood distribution ratio was determined in immature female rats at 1 hr with unlabeled estradiol; outline: as §2
[40] = Esophagus/blood distribution ratio was determined in immature female rats at 1 hr; outline: as §2

Compound: C[C@]12CC[C@@H]3c4ccc(O)cc4CC[C@H]3[C@@H]1C[C@@H](I)[C@@H]2O
- Ratio [1]: 0.46
- Ratio [2]: 0.27
- Ratio [3]: 0.95
- Ratio [4]: 0.47
- Ratio [5]: 0.76
- Ratio [6]: 0.5
- Ratio [7]: 0.42
- Ratio [8]: 0.25
- Ratio [9]: 192.8
- Ratio [10]: 472.6
- Ratio [11]: 3.49
- Ratio [12]: 3.55
- Ratio [13]: 3.95
- Ratio [14]: 4.76
- Ratio [15]: 6.28
- Ratio [16]: 0.86
- Ratio [17]: 0.67
- Ratio [18]: 0.93
- Ratio [19]: 0.35
- Ratio [20]: 0.67
- Ratio [21]: 2
- Ratio [22]: 1.4
- Ratio [23]: 1
- Ratio [24]: 1
- Ratio [25]: 1
- Ratio [26]: 1
- Ratio [27]: 30.8
- Ratio [28]: 44.5
- Ratio [29]: 9.54
- Ratio [30]: 7.36
- Ratio [31]: 9.14
- Ratio [32]: 1.83
- Ratio [33]: 0.27
- Ratio [34]: 1.37
- Injected dose (Rattus norvegicus [35]): 0.53%
- Injected dose (Rattus norvegicus [36]): 6.83%
- Injected dose (Rattus norvegicus [37]): 0.4%
- Injected dose (Rattus norvegicus [38]): 0.08%
- Ratio [39]: 1.08
- Ratio [40]: 0.62
